Where two headings read alike, the source gives them in different places. Each block holds one compound with its values, some of them ahead of it.
What was measured:
UGT1A9 = conditions: cited from earlier work
BCRP = target: T1, BCRP (Homo sapiens, UniProt Q9UNQ0); experiment: BCRP-mediated efflux of flavone glucuronides from HeLa-UGT1A9 cells; type: in vitro ADME; conditions: for Log(CLint) / Vmax: BCRP-mediated glucuronide efflux, HeLa-UGT1A9 cells; for Km: efflux kinetic parameter Km, HeLa-UGT1A9 cells (Table 2, unit inferred)
T1 sequence (Q9UNQ0 1-655): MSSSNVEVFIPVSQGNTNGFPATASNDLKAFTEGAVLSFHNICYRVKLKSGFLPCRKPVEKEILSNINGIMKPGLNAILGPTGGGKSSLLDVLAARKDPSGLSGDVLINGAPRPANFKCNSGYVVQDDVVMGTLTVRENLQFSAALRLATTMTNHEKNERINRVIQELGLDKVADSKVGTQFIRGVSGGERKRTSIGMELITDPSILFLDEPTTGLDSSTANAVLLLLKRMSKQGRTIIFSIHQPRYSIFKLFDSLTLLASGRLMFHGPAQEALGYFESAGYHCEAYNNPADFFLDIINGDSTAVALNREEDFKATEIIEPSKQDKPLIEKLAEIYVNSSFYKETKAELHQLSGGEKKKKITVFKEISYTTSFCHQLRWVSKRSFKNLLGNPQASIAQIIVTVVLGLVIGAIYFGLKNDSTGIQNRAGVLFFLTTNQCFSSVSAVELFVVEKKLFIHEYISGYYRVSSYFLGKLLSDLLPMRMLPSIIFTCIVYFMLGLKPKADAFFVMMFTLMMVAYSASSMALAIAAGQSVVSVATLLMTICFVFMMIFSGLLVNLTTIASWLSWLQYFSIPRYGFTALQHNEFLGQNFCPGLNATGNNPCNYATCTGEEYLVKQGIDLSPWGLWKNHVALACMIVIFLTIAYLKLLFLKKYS
Outline: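 HeLa cells stably expressing UGT1A9 were used 3 days post-seeding and washed twice with 37°C HBSS (pH 7.4). They were loaded at 37°C with a mono- or dihydroxyflavone aglycone in HBSS, diluted from a 100X DMSO/methanol (1:4) stock. Medium was sampled within the linear time range, quenched with acetonitrile/acetic acid and analysed by UPLC-DAD. Rates (pmol/min/mg protein) were fitted against intracellular glucuronide concentration; CLint = Vmax/Km. n=3.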

HeLa-UGT1A9 cells [1] = type: in vitro ADME, human; conditions: end of experiment
Outline: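 After the efflux incubation, cells were washed twice with ice-cold HBSS, collected in HBSS and sonicated for 30 min at 4°C. Lysates were centrifuged at 15,500 rpm for 20 min. Supernatant was mixed with acetonitrile/acetic acid stop solution and glucuronides were quantified by UPLC-DAD. Protein was measured by assay kit against a BSA standard, and concentration was calculated assuming a cell volume of 4 μl/mg protein. n=3.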

HeLa-UGT1A9 cells [2] = experiment: Fraction metabolized; type: in vitro ADME, human; conditions: six DHFs compared at five loading concentrations (Fig. 8A)
[3] = target: T2, Human BCRP (Arg482) membrane vesicles (Homo sapiens, UniProt Q9UNQ0); experiment: Vesicular transport of HF glucuronides in BCRP-overexpressing membrane vesicles; type: in vitro ADME; conditions: for difference in Km between membrane vesicles and HeLa-UGT1A9 cells: BCRP vesicles vs HeLa-UGT1A9 cells; for Km: efflux kinetic parameter Km, BCRP membrane vesicles (Table 2, unit inferred)
T2 sequence (Q9UNQ0 1-655): T1 sequence (Q9UNQ0 1-655)
Outline: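 Inside-out human BCRP (Arg482) membrane vesicles were incubated with glucuronide substrate and 5 mM ATP, or AMP as control, in 10 mM MgCl₂/10 mM Tris-HCl (pH 7.4). The reaction was stopped with cold buffer, followed by rapid filtration through glass-fibre filters and ice-cold washes. Filters were extracted in 50% methanol with sonication, centrifuged and analysed by UPLC. ATP-dependent transport was taken as ATP minus AMP values.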

[4] = UGT1A9-mediated glucuronidation of the aglycone, ref Wu and Hu [37]
[5] = loading aglycone concentration 0.3125 μM
[6] = loading aglycone concentration 0.625 μM
[7] = loading aglycone concentration 1.25 μM
[8] = loading aglycone concentration 2.5 μM
[9] = loading aglycone concentration 5 μM
[10] = loading aglycone concentration 10 μM
[11] = loading aglycone concentration 15 μM
[12] = loading aglycone concentration 20 μM

SMILES: O=c1cc(-c2ccccc2O)oc2ccccc12 [2′HF, 2′-Hydroxyflavone]
- Km (UGT1A9; [4]): 0.4 µM
- Log(CLint)′ (UGT1A9; [4]): 2.27
- Vmax′ (UGT1A9; [4]): 74.4 pmol/mg/min

SMILES: O=c1c(O)c(-c2ccccc2O)oc2ccccc12 [3,2′DHF, 3,2′-Dihydroxyflavone]
- Km (UGT1A9; [4]): 0.67 µM
- Log(CLint)′ (UGT1A9; [4]): 1.89
- Vmax′ (UGT1A9; [4]): 52 pmol/mg/min

SMILES: O=c1c(O)c(-c2cccc(O)c2)oc2ccccc12 [3,3′ DHF, 3,3′-Dihydroxyflavone]
- Km (UGT1A9; [4]): 0.11 µM
- Log(CLint)′ (UGT1A9; [4]): 4.44
- Vmax′ (UGT1A9; [4]): 3100 pmol/mg/min

SMILES: O=c1c(O)c(-c2ccc(O)cc2)oc2ccccc12 [3,4′DHF, 3,4′-Dihydroxyflavone]
- Km (UGT1A9; [4]): 0.13 µM
- Vmax′ (UGT1A9; [4]): 1800 pmol/mg/min

- Log(CLint) (BCRP): 0.38
- Vmax (BCRP): 86.0 ± 5.4 pmol/mg/min
- Intracellular Con. of DHFs-3-O-G (HeLa-UGT1A9 cells [1]; [5]): 2.67 ± 0.09 µM
- Intracellular Con. of DHFs-3-O-G (HeLa-UGT1A9 cells [1]; [6]): 14.27 ± 2.00 µM
- Intracellular Con. of HFs-G or DHFs-3-O-G (HeLa-UGT1A9 cells [1]; [7]): 71.15 ± 6.11 µM
- Intracellular Con. of HFs-G or DHFs-3-O-G (HeLa-UGT1A9 cells [1]; [8]): 241.60 ± 26.10 µM
- Intracellular Con. of HFs-G or DHFs-3-O-G (HeLa-UGT1A9 cells [1]; [9]): 645.32 ± 5.81 µM
- Intracellular Con. of HFs-G or DHFs-3-O-G (HeLa-UGT1A9 cells [1]; [10]): 715.62 ± 31.7 µM
SMILES: O=C(O)[C@H]1O[C@@H](Oc2c(-c3ccc(O)cc3)oc3ccccc3c2=O)[C@H](O)[C@@H](O)[C@@H]1O [3,4′DHF-3-O-G]

SMILES: O=c1c(O)c(-c2ccccc2)oc2cccc(O)c12 [3,5 DHF, 3,5-Dihydroxyflavone]
- fmet (HeLa-UGT1A9 cells [2]): least sensitive to the rising concentration
- Km (UGT1A9; [4]): 0.25 µM
- Log(CLint)′ (UGT1A9; [4]): 3.88
- Vmax′ (UGT1A9; [4]): 1900 pmol/mg/min

- Log(CLint) (BCRP): 0.72
- Vmax (BCRP): 67.3 ± 6.2 pmol/mg/min
- Intracellular Con. of DHFs-3-O-G (HeLa-UGT1A9 cells [1]; [5]): 2.28 ± 0.68 µM
- Intracellular Con. of DHFs-3-O-G (HeLa-UGT1A9 cells [1]; [6]): 4.82 ± 0.02 µM
- Intracellular Con. of HFs-G or DHFs-3-O-G (HeLa-UGT1A9 cells [1]; [7]): 14.70 ± 2.60 µM
- Intracellular Con. of HFs-G or DHFs-3-O-G (HeLa-UGT1A9 cells [1]; [8]): 53.48 ± 3.45 µM
- Intracellular Con. of HFs-G or DHFs-3-O-G (HeLa-UGT1A9 cells [1]; [9]): 242.98 ± 9.46 µM
- Intracellular Con. of HFs-G or DHFs-3-O-G (HeLa-UGT1A9 cells [1]; [10]): 416.65 ± 12.34 µM
SMILES: O=C(O)[C@H]1O[C@@H](Oc2c(-c3ccccc3)oc3cccc(O)c3c2=O)[C@H](O)[C@@H](O)[C@@H]1O [3,5DHF-3-O-G]

SMILES: O=c1c(O)c(-c2ccccc2)oc2ccc(O)cc12 [3,6DHF, 3,6-Dihydroxyflavone]
- fmet (HeLa-UGT1A9 cells [2]): highest fmet value at all tested concentration
- Km (UGT1A9; [4]): 0.62 µM
- Log(CLint)′ (UGT1A9; [4]): 4.34
- Vmax′ (UGT1A9; [4]): 13000 pmol/mg/min

SMILES: O=c1c(O)c(-c2ccccc2)oc2cc(O)ccc12 [3,7DHF(3-OH), 3,7-Dihydroxyflavone]
- Km (UGT1A9; [4]): 0.22 µM
- Log(CLint)′ (UGT1A9; [4]): 4.32
- Vmax′ (UGT1A9; [4]): 4600 pmol/mg/min

SMILES: O=c1c(O)c(-c2ccccc2)oc2ccccc12 [3HF, 3-Hydroxyflavone]
- Km (UGT1A9; [4]): 0.3 µM
- Log(CLint)′ (UGT1A9; [4]): 3.84
- Vmax′ (UGT1A9; [4]): 2100 pmol/mg/min

- Log(CLint) (BCRP): 1.23
- Vmax (BCRP): 165.6 ± 10.1 pmol/mg/min
- Km (BCRP): 9.7 µM
- difference in Km between membrane vesicles and HeLa-UGT1A9 cells [3]: approximately 3 fold
- Km [3]: 29 µM
- Intracellular Con. of HFs-G or DHFs-3-O-G (HeLa-UGT1A9 cells [1]; [7]): 7.14 ± 3.02 µM
- Intracellular Con. of HFs-G or DHFs-3-O-G (HeLa-UGT1A9 cells [1]; [8]): 38.56 ± 8.36 µM
- Intracellular Con. of HFs-G or DHFs-3-O-G (HeLa-UGT1A9 cells [1]; [9]): 206.98 ± 12.39 µM
- Intracellular Con. of HFs-G or DHFs-3-O-G (HeLa-UGT1A9 cells [1]; [10]): 335.57 ± 41.55 µM
- Intracellular Con. of HFs-G (HeLa-UGT1A9 cells [1]; [11]): 356.82 ± 94.04 µM
- Intracellular Con. of HFs-G (HeLa-UGT1A9 cells [1]; [12]): 280.60 ± 28.78 µM
SMILES: O=C(O)[C@H]1O[C@@H](Oc2c(-c3ccccc3)oc3ccccc3c2=O)[C@H](O)[C@@H](O)[C@@H]1O [3HF-G]

SMILES: O=c1cc(-c2cccc(O)c2)oc2ccccc12 [3′HF, 3′-Hydroxyflavone]
- Km (UGT1A9; [4]): 2.02 µM
- Log(CLint)′ (UGT1A9; [4]): 2.66
- Vmax′ (UGT1A9; [4]): 926 pmol/mg/min

SMILES: O=c1cc(-c2ccc(O)cc2)oc2ccccc12 [4′HF, 4′-Hydroxyflavone]
- Km (UGT1A9; [4]): 1.46 µM
- Log(CLint)′ (UGT1A9; [4]): 1.83
- Vmax′ (UGT1A9; [4]): 98.7 pmol/mg/min

SMILES: O=c1cc(-c2ccccc2)oc2cccc(O)c12 [5HF, 5-Hydroxyflavone]
- Vmax′ (UGT1A9; [4]): 118 pmol/mg/min
- CLint′(Vmax′/ Km′) (UGT1A9): 123 µL/min/mg
- Km (UGT1A9): 0.96 µM
- Log(CLint)′ (UGT1A9): 2.09

- Log(CLint) (BCRP): 0.77
- Vmax (BCRP): 283.4 ± 20.0 pmol/mg/min
- Km (BCRP): 48.5 µM
- difference in Km between membrane vesicles and HeLa-UGT1A9 cells [3]: > 10 fold
- Km [3]: 2.9 µM
- Intracellular Con. of HFs-G or DHFs-3-O-G (HeLa-UGT1A9 cells [1]; [7]): 31.03 ± 0.44 µM
- Intracellular Con. of HFs-G or DHFs-3-O-G (HeLa-UGT1A9 cells [1]; [8]): 47.98 ± 3.91 µM
- Intracellular Con. of HFs-G or DHFs-3-O-G (HeLa-UGT1A9 cells [1]; [9]): 72.86 ± 2.26 µM
- Intracellular Con. of HFs-G or DHFs-3-O-G (HeLa-UGT1A9 cells [1]; [10]): 94.74 ± 11.70 µM
- Intracellular Con. of HFs-G (HeLa-UGT1A9 cells [1]; [11]): 18.32 ± 6.47 µM
- Intracellular Con. of HFs-G (HeLa-UGT1A9 cells [1]; [12]): 235.51 ± 14.96 µM
SMILES: O=C(O)[C@H]1O[C@@H](Oc2cccc3oc(-c4ccccc4)cc(=O)c23)[C@H](O)[C@@H](O)[C@@H]1O [5HF-G]

SMILES: O=c1cc(-c2ccccc2)oc2ccc(O)cc12 [6HF, 6-Hydroxyflavone]
- Km (UGT1A9; [4]): 2.27 µM
- Log(CLint)′ (UGT1A9; [4]): 1.53
- Vmax′ (UGT1A9; [4]): 76.1 pmol/mg/min

SMILES: O=c1cc(-c2ccccc2)oc2cc(O)ccc12 [7HF, 7-Hydroxyflavone]
- Km (UGT1A9; [4]): 3.59 µM
- Log(CLint)′ (UGT1A9; [4]): 3.13
- Vmax′ (UGT1A9; [4]): 4895 pmol/mg/min
